Lmaj promast = reduces viability of Leishmania major promastigotes | inhibition, % at 10 µM | resazurin fluorescence viability | hit rate 9% among 200,000; in the data active = inhibition above about 50%;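 also: promastigotes grown with compound for 44 hours at 28 °C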
WT yeast gro inh = growth inhibition of WT yeast, mitochondrial fusion screen | mitochondrial fusion phenotypic screen, WT strain | inhibition, % at 10 µM | hit rate 2.1% among 190,000; in the data active = inhibition above about 58%; tested in S. cerevisiae
Diaph act CS = counter-screen for diaphorase-based assays: diaphorase activators and chemical reducers; Diaphorase/resazurin coupled assay, resorufin fluorescence, 16 min; stronger effect = higher value; 1 = vehicle wells, 0 = NADH-free wells; activation factor at 20 µM; hit rate 0.005% among 190,000; AID 1229;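 active = diaphorase activity raised at least twofold by the compound at 20 µM; inactive = activation factor below 2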
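Assay system: bacterial diaphorase enzyme (C. kluyveri) / Input: enzyme 0.07 U/mL final / Medium: 50 mM HEPES pH 7.4 with 4.542 mM MgCl2, 0.005% Tween 20 / Doses: single compound dose of 20 µM, 1% DMSO final / Incubation: 16 min enzyme reaction, ambient temperature / Signal: fluorescence, excitation 544 nm and emission 590 nm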
PMI activator = increases human mannose-6-phosphate isomerase activity. P34949. purified human PMI, coupled resazurin fluorescence, 20 min; stronger effect = higher value; 1 = vehicle control, 0 substrate-free wells. activation factor at 20 µM. hit rate 0.005% among 190,000;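 active = activation factor of 2 or more at 20 µM, relative to plate controls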
Target sequence (P34949 whole entry, looked up): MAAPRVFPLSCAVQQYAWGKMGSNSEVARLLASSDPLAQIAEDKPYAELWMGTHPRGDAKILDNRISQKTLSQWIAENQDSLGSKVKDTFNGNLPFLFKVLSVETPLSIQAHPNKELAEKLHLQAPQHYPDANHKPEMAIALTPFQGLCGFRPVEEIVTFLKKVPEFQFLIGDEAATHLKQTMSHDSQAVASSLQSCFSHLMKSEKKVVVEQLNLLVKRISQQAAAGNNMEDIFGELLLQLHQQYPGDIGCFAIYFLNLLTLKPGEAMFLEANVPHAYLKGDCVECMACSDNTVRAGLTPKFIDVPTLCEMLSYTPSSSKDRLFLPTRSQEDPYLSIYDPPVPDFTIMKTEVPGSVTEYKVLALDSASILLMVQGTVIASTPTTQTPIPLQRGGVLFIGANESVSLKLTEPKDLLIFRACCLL
PMI act satM6P = activators of human phosphomannose isomerase at near-saturating mannose 6-phosphate | P34949 | coupled PMI enzyme assay, resazurin fluorescence, 20 min; stronger effect = higher value; 1 = untreated enzyme, 0 = substrate-free blank | activation factor at 20 µM | hit rate 0.34% among 190,000;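 active = activation factor of 2 or more at 20 µM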
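Test system: Human PMI in coupled enzyme assay | Input: 15 ng/mL PMI | Medium: HEPES-buffered pH 7.4 with magnesium and detergent | Compound: One concentration, 20 µM, in 1% DMSO | Incubation: Enzyme reaction with compound 20 min at room temperature | Detection: Diaphorase-driven resazurin-to-resorufin fluorescence, excitation 544, emission 590 nm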
Active calls of the source: *; . = not tested or not shown. A selection: hits, their analogues and other compounds. The true share with any hit is near 10%.

SMILES | Lmaj promast | WT yeast gro inh | Diaph act CS | PMI activator | PMI act satM6P
CCOCC(=O)Nc1ccccc1C(=O)O | -7 | -12 | 0.9 | 1 | 1
CN1CCN(Cc2cccc(Oc3ccccc3)c2)CC1 | 100* | -8 | 1 | 1.1 | 1
OC(CNCc1ccc(-c2ccccc2)cc1)c1ccccc1 (centres undefined) | 99* | 60* | 1 | 1 | 0.9
CCS(=O)(=O)N1CCN(C2CCC(c3ccccc3)CC2)CC1 (centres undefined) | 99* | 24 | 0.8 | 1 | 1
Cc1ccc(C)c(NC(=S)c2ccccn2)c1 | 98* | 64 | 0.9 | 0.9 | 1
COC(=O)c1ccc(CN2CCN(CCc3ccccc3)C(CCO)C2)cc1 (centres undefined) | 91* | 3 | 1.1 | 1 | 1
CCCCc1nnc(NC(=O)c2nc3nccc(C)n3n2)s1 | -8 | -16 | 0.8 | 1 | 1
CCCC(=O)Nc1nc(C)c(-c2csc(Nc3ccc(Cl)cc3)n2)s1 | 24 | 50 | 0.9 | 0.6 | 0.6
COc1cccc(CNc2ccc(C(=O)O)cc2)c1OCc1ccccc1 | -8 | 0 | 1 | 1 | 1
COc1ccc(/C=C2/C(=O)N(Cc3ccccc3)N=C2C)cc1 | 0 | 9 | 0.8 | 0.9 | 0.9
Oc1ccc(COCc2ccccc2)c2cccnc12 | 101* | -1 | 0.6 | 0.5 | 0.5
Cc1cccc(NC(=S)NC23CN4CN(CN(C4)C2)C3)c1C | 3 | 16 | 1.1 | 1.1 | 1
Nc1cc(N)c(OCC(F)(F)F)cc1OCC(F)(F)F | 88* | 9 | 0.5 | 1.1 | 0.4
CCOC(=O)N1CCC(NC(=O)c2cc(C(=O)Nc3ccc(S(=O)(=O)N4CCOCC4)cc3)ccc2CO)CC1 | -5 | 5 | 1 | 1 | 1.1
C(=N\Nc1ncnc2nc[nH]c12)/c1cccs1 | 17 | -11 | 1.1 | 1 | 1
CCCCNC(=O)CSc1nc2ccccc2c(=O)n1C1CCCC1 | 95* | -17 | 0.9 | 1 | 1
CCOC(=O)C1=C(C)N=C2SC(C(=O)OC)=CC(=O)N2C1c1cc(OC)c(OC)c(OC)c1 (centres undefined) | -6 | 2 | 0.8 | 0.8 | 0.9
CSc1nc(N)nc(SCC(=O)Nc2ccc(Cl)cc2)c1C#N | 100* | 14 | 0.9 | 0.9 | 1
O=C(NS(=O)(=O)Oc1ccc(F)c(Cl)c1)OC[C@@H]1CCCN2CCCCC12 (some centres undefined) | -4 | 3 | 0.9 | 1.1 | 1
COc1ccccc1-c1cc2nc(C)c(CCC(=O)NC(C)CCc3ccco3)c(C)n2n1 (centres undefined) | 98* | 14 | 0.8 | 1 | 1
NC(=S)NNc1cccc2cccnc12 | -2 | 3 | 0.3 | 0.6 | 1
CCCCOc1ccc(C)cc1CN(CCO)CCO | -2 | -6 | 1 | 1 | 1.1
Cc1cc(C)n(CCc2nc(-c3ccc(C(C)(C)C)cc3)cs2)n1 | -1 | 75* | 0.9 | 0.8 | 0.8
COCCn1nnnc1CN(CCc1ccccc1)Cc1cc2cc(OC)ccc2[nH]c1=O | 14 | . | . | . | .
COc1ccccc1NC(=O)N1CCN(C)CC1 | -7 | -16 | 0.9 | 1 | 1
CC(NCc1ccc(F)cc1)C(=O)NC1CCCCC1 (centres undefined) | 1 | -13 | 0.9 | 1 | 1
CCn1ncc(C2=NOC(C(=O)Nc3cccc(O)c3)C2)c1C (centres undefined) | -7 | 12 | 1 | 1.2 | 1.1
CCOc1ccc2nc(N/C(N)=N/C(=S)Nc3cccc(C)c3)nc(C)c2c1 | 60* | 16 | 1 | 1 | 1
O=c1c(Oc2ccccc2Br)c(C(F)(F)F)oc2c(CN3CCCC3)c(O)ccc12 | 86* | 10 | 1 | 1.4 | 1.6
O=C(COC(=O)[C@H](Cc1c[nH]c2ccccc12)NC(=O)c1ccc(Cl)cc1)Nc1ccc2c(c1)OCO2 | 100* | 3 | 0.7 | 0.8 | 0.8
